Measured values: ChEMBL document CHEMBL4513216, “Probing the Open Global Health Chemical Diversity Library for Multistage-Active Starting Points for Next-Generation Antimalarials” (ACS Infect Dis, 2020)

Assay: Toxicity liver stage against HepG2, at 10uM
Assay type: cell-based
Design: test concentration 10 uM, cell line HepG2-A16-CD81EGFP
Conditions: human, HepG2-A16-CD81EGFP cells; read-out: INHIBITION
Method in brief: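 Uninfected HepG2-A16-CD81EGFP cells, 3 × 10^3 per well, 1536-well, plated on prespotted compound at 10 μM final, parasite-free screening media added to match infected plates; puromycin 10 μM positive, DMSO 0.5% negative; run in parallel with 48 h PbLuc assay at 37 °C, 5% CO2; viability by CellTiter-Glo luminescence, normalized to controls.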

In order of rising cytotoxicity at 10 µM:
1. Cn1ncc2c(N3CCN4CCCCC4C3)nc(C3CCCC3)nc21 (configuration not stated)  -139%
2. COCC(=O)N1CCC2(CC1)CC(N1CCOCC1)c1ccc(C)cc12 (configuration not stated)  -116%
3. Cc1cc(-c2cnc(C3CC3)nc2CN(C)C(=O)c2ccccn2)on1  -45%
4. CC(=O)N1CCC[C@@H](NCc2ccc(F)cc2)[C@@H]1c1ccc(C)s1  -22.1%
5. COc1ccccc1CC(=O)N1CCCC(c2cc(C)[nH]n2)C1 (configuration not stated)  -21%
6. Cc1ncc(CN2CCOC(CNc3cccnn3)C2)s1 (configuration not stated)  -19.8%
7. Cc1cccc(CS(=O)(=O)NCC(O)Cc2ccccc2)c1 (configuration not stated)  -19.5%
8. CCn1nc(CC(C)C)cc1C(=O)NCCCOC  -18.8%
9. O=C(c1cn(-c2cc(N3CCOCC3)ncn2)cn1)N1CCSCC1  -18.3%
10. O=C1CCCN1CCN1CCCC(c2ccn[nH]2)C1 (configuration not stated)  -16.7%
11. CN(Cc1noc(C2CC2)n1)C1CCN(CCS(C)(=O)=O)C1 (configuration not stated)  -14.9%
12. CC(C)C(C(=O)N1CCN(Cc2ccccn2)CC1)n1cncn1 (configuration not stated)  -14.5%
13. Cc1nnc(NC(=O)CN2CCCC2c2c(C)nn(C)c2C)s1 (configuration not stated)  -14.1%
14. Cc1noc(C2CCCN(CC(=O)N3CCNC(=O)C3)C2)n1 (configuration not stated)  -13%
15. CN(Cc1cnn(C)c1)C(=O)NCCc1ccc2c(c1)OCO2  -12.4%
16. CCn1ccnc1CN1CCCN(C(=O)c2ccnc(C)n2)CC1  -12.2%
17. Cc1ccccc1OCCCC(=O)NC(C)c1nnc2n1CCC2 (configuration not stated)  -11.5%
18. NC(=O)Nc1cccc(CNC(=O)CCCc2ccccc2)c1  -10.1%
19. CCN(CC)c1ncccc1CNC(=O)c1cnn(CC)c1  -8.2%
20. COc1cnc(N2C[C@H](CO)C[C@H](CN3CCOCC3)C2)nc1  -8.11%
21. Cc1cccc(CN2C[C@@H]3CCCO[C@@H]3[C@H](NS(C)(=O)=O)C2)n1  -8.06%
22. Cc1ccc(NC2CCN(C(=O)CCNc3ncccn3)CC2)nn1  -7.69%
23. O=C(c1ccc(F)cc1)N1CCC2(CC1)CC(N1CCOCC1)C2  -7.52%
24. CC(C)CN(CC(O)c1ccc(F)cc1)C(=O)c1cnsn1 (configuration not stated)  -6.87%
25. CCc1nc(N2CCN(Cc3ncccc3C)CC2)c2cnn(C)c2n1  -6.46%
26. CCCNc1c(NC(=O)NCCOC)c(=O)oc2ccccc12  -6.23%
27. O=C(c1cnc(-c2ncccn2)s1)N1CCCC1Cn1cccn1 (configuration not stated)  -5.97%
28. CCCc1nc(C)cc(N2CCC3(CCC(=O)N(CCCO)C3)CC2)n1  -5.81%
29. Cc1ccc(CN(Cc2nc3c(cnn3C)c(=O)[nH]2)C(C)C)s1  -5.48%
30. Cc1cccc(CN2CCN(C(=O)c3cc(C4CC4)[nH]n3)CC2)c1  -5.38%
31. COCCCN1CCC(NC(=O)C2CC2)CC1  -5.02%
32. CC(C)(CO)CCCNC(=O)NC1(c2cccc(F)c2)CC1  -4.86%
33. COc1ccccc1C(=O)Nc1ccc(OC2CCN(C)CC2)cc1  -4.85%
34. Cc1nn(C)cc1-c1cncn1CCN(C)C1CCCC1  -4.64%
35. COc1cccc(OC)c1C(=O)N1C[C@@H](CN(C)C)[C@@H](CO)C1  -4.51%
36. CC(Cn1cccn1)NC(=O)NCCN1CCc2ccccc2C1 (configuration not stated)  -4.45%
37. CN1C(=O)CC2(CCNCC2)c2ccccc21  -3.92%
38. Cc1nnc2n1CCN(Cc1ncc(-c3ccccc3)o1)C2  -3.78%
39. Cc1ccc(CN2CC[C@@H]3O[C@@H](C(=O)N4CCN(C)CC4)C[C@@H]32)cc1  -3.62%
40. CC(C)CNC(=O)CC1OCCc2ccsc21 (configuration not stated)  -3.49%
41. COc1ccc(CN(C)C(=O)NC(C)c2nncn2C)cc1F (configuration not stated)  -2.85%
42. CCN1C[C@@H]2CN(S(=O)(=O)c3cccs3)C[C@@H]2C1=O  -2.42%
43. Cc1ccc(NCc2cncc3c2CCN(C(=O)C2CC=CC2)C3)nn1  -2.42%
44. O=C(NCCOc1ccc(Cl)cn1)Nc1cccnc1  -2.3%
45. Cc1c(C(=O)N2CCC2)nnn1-c1ccc2ncccc2c1  -2.29%
46. CCSCCC(C)NC(=O)Nc1cccn(C)c1=O (configuration not stated)  -2.19%
47. CCN(CC)C(=O)COc1ccnc2cc(OC)ccc12  -2.17%
48. CC(C)Oc1cccc(CN(C)C(=O)Cc2ccon2)c1  -2.09%
49. Cc1occc1C(=O)Nc1cccc(C(=O)OCC2CCCN2)c1 (configuration not stated)  -2.09%
50. CCn1nc(C)c(CNC(=O)c2cn(CCC3CCCCN3)nn2)c1C (configuration not stated)  -1.96%
51. Cc1cccc(CN2C[C@@H]3COC[C@]3(COCC(=O)N(C)C)C2)n1  -1.95%
52. COc1cc(F)ccc1-c1nc2c([nH]1)c(C1CC1)nn2C  -1.72%
53. CC(=O)N1CCC(NC2(Cc3cc(CN(C)C)on3)COC2)CC1  -1.38%
54. O=C(O)CCc1nc2nccc(C(F)(F)F)n2n1  -1.36%
55. Cc1cc(N2CCOC(C(F)(F)F)C2)nc(-c2ccccc2)n1 (configuration not stated)  -1.23%
56. CCN1CCN(C(=O)C2CCCc3[nH]ncc32)CC1 (configuration not stated)  -1.21%
57. CC(=O)Nc1nc(CS(=O)(=O)CCCc2ccccc2)cs1  -1.2%
58. CCN(C)C(=O)c1cc(-c2cn(C(C)C)cn2)n2ccccc12  -1.16%
59. CC(C)CNC(=O)CNC(=O)NC(C)COc1ccccc1F (configuration not stated)  -0.956%
60. O=C(c1ccc(F)cc1F)N1CCN(C(=O)C2CCCCC2)CC1  -0.876%
61. O=C(CC1CCCO1)Nc1cccc(N2CCN(CC3CC3)CC2)c1 (configuration not stated)  -0.699%
62. O=C(NCCCN1CCOCC1)c1nc(-c2ccc3cc[nH]c3c2)no1  -0.663%
63. Cc1ccc(N2CCC(N3C[C@@H](CN(C)C)[C@@H](CO)C3)CC2)cc1  -0.608%
64. Cc1ccc(CC2COCCN(S(C)(=O)=O)C2)nc1 (configuration not stated)  -0.56%
65. CCOC1COC2(CCN(Cc3ccc(F)cc3)CC2)C1 (configuration not stated)  -0.508%
66. Cn1nc(CNS(=O)(=O)Cc2ccccc2F)c2c1CCCC2  -0.0785%
67. CCCS(=O)(=O)N1CCC2(CC1)CC(Nc1ncccn1)CO2 (configuration not stated)  -0.00726%
68. CSc1ccc(NC(=O)NCc2nncn2C2CC2)cc1F  0%
69. CC(=O)c1cc2ncc(C(=O)NC3CCCCC3)cc2[nH]1  0.0039%
70. CC1=C(C#N)C(=O)NC(=O)/C1=C\c1c(C)[nH]n(-c2ccccc2)c1=O  0.137%
71. Cc1cnn(CCCn2c(C)cc(C(F)(F)F)cc2=O)c1  0.529%
72. CCN(CC)C(=O)Cn1nc(C(C)C)c2cnn(C(C)(C)C)c2c1=O  0.703%
73. CCN1CCc2onc(CNc3ncccn3)c2C1  0.927%
74. CC(=O)NCc1ccc(-c2ccccc2C(=O)O)cn1  1%
75. c1ccc(CN2CCC(NCCSc3cnn[nH]3)C2)cc1 (configuration not stated)  1.12%
76. CC(C)N1CCC2(C=C(C(=O)NC3CC3)c3ccccc32)CC1  1.29%
77. CN(C)C(CNS(=O)(=O)c1cc(F)ccc1F)c1cccn1C (configuration not stated)  1.33%
78. Cc1cc2nc(-c3ccccc3)cc(NCC3CCS(=O)(=O)C3)n2n1 (configuration not stated)  1.38%
79. CC(C)c1nn(C)c(N(C)C)c1CNC1CCc2cc(F)ccc21 (configuration not stated)  1.93%
80. CCCNC(=O)c1cc2c(s1)CCN2C(=O)CN(C)C  2.03%
81. CCS(=O)(=O)NCCCNc1cc(N2CCCC2CO)ncn1 (configuration not stated)  2.2%
82. Cc1ccccc1C1(CNC(=O)NCCc2nnc3n2CCC3)CC1  2.48%
83. c1cnn(CC2CN(CCc3ccncc3)CCO2)c1 (configuration not stated)  2.74%
84. C=Cc1cccc(CN(Cc2cnn(C)c2)C2CC2)c1  3%
85. CC(=O)NCC(=O)N(CCc1ccccc1)C1CCOC1 (configuration not stated)  3.02%
86. Cc1ccccc1C(C(=O)NCc1nc(-c2ncccn2)no1)N(C)C (configuration not stated)  3.09%
87. Cn1cccc1C(=O)N1CCN2C[C@H](Oc3cccnc3)C[C@H]2C1  3.58%
88. CC(C)Cn1cc(NCc2cscn2)cn1  3.86%
89. CSCC[C@H](NC(=O)Cn1ccc2c(Cl)cccc21)C(=O)O  4.18%
90. CC(NC(=O)NCc1cccc(N2CCCC2=O)c1)c1ccccc1 (configuration not stated)  4.52%
91. O=C(O)[C@]12CCCN(Cc3cccnc3)[C@@H]1CCN(c1cnccn1)C2  4.63%
92. CCOc1cccc(C(C(=O)O)N(C)Cc2cc(C)no2)c1 (configuration not stated)  4.64%
93. CC(C)Nc1cccc(C(=O)NCC(O)c2cccc(F)c2)c1 (configuration not stated)  4.67%
94. CCC(CO)NC(=O)c1ccc2ccc(N(C)CC3CC3)n2c1 (configuration not stated)  4.82%
95. Cc1nc(C)n(CC2CN(CCc3ccccn3)CCO2)n1 (configuration not stated)  4.89%
96. CC[C@@H]1N(Cc2ccc(C)s2)CCC[C@]12CCC(=O)N2C  4.94%
97. Cc1nc(CSCCC(=O)Nc2cccc(N3CCNC3=O)c2)cs1  5.31%
98. Nc1nnnn1NCc1ccccc1C(F)(F)F  5.56%
99. COCc1ccccc1C(=O)N1CCN(C2=NCC(C)(C)S2)CC1  6.11%
100. CCNc1ncc(CN(Cc2ccccc2)CC(C)CO)cn1 (configuration not stated)  6.33%
101. Cc1nsc(N2CCc3sccc3C2)n1  7.03%
102. CC1CCN(C(=O)[C@@H]2C[C@@H]3CCN(CC4CCOCC4)C[C@@H]3O2)CC1  7.13%
103. O=C(NC1CCC(O)CC1)c1ccc2nc(-c3ccccc3)cn2c1 (configuration not stated)  8.99%
104. CC1CS(=O)(=O)CCN1CCCc1ccc(Cl)cc1 (configuration not stated)  9.28%
105. CCN(CC)S(=O)(=O)N1C[C@@H](O)[C@H](Oc2cccc(F)c2)C1  9.73%
106. CN1CCC2(Cc3ccccc3NC2=O)C1 (configuration not stated)  9.82%
107. CCCNC(=O)NCc1ccccc1NS(=O)(=O)c1ccccc1  10.3%
108. CC(C)n1ccc(=O)nc1SC1CCN(c2ccccc2F)C1=O (configuration not stated)  11.8%
109. CN(Cc1ccc2nonc2c1)C(=O)c1ccc(C2CCCO2)s1 (configuration not stated)  12.1%
110. Cc1cccc(C(=O)N2CCC(Cc3cnc4[nH]ccc4c3)CC2)n1  12.2%
111. Cc1nc(CN2CCCN(Cc3nc4ccccc4o3)CC2)no1  12.3%
112. CN(C)C(=O)c1ccc2c(c1)N(C)C(CC(=O)NCc1ccno1)CO2 (configuration not stated)  12.4%
